Experimental data pooled from the literature.
Protocols differ between the studies behind these lines.

SMILES	test	system	conditions	logD
CCC1=C(C)c2cc3[nH]c(cc4[nH]c(cc5nc(cc1n2)C(C)=C5CC)c(C)c4CC)c(CC)c3C	shake flask	aqueous buffer	pH 9	1.42
Fc1ccc(Nc2c(-c3ccccn3)nc3ccc(C4CC4)cn23)cc1	–	–	pH 7.4	2.9
O=C(O)CN(CCCc1ccccc1)CC(=O)N[C@@H](Cc1c[nH]cn1)C(=O)NCc1ccccc1	shake flask	PBS	2 h, pH 7.4	-0.58
CCCS(=O)(=O)Oc1ccc(-n2c(-c3ccc(Cl)cc3Cl)nc(C(=O)NN3CCCCC3)c2C)cc1	shake flask	aqueous buffer	pH 7.4	4.6
CC(C)Cc1ccc(C(C)C(=O)O)cc1 (stereo not drawn)	shake flask	aqueous buffer	pH 7.5	0.94
COc1ccc2cc(CCC[18F])ccc2c1	shake flask	aqueous buffer	pH 7.4	2.46
Cc1c(C(=O)N[C@H]2CCC[C@H](O)C2)nc(-c2ccc(Cl)cc2Cl)n1-c1ccc(OS(=O)(=O)CCC(F)(F)F)cc1 (relative stereo)	shake flask	aqueous buffer	pH 7.4	4.6
Cc1noc([C@H](Cc2c[nH]cn2)NC(=O)CN(CCCc2ccccc2)CC(=O)O)n1	shake flask	PBS	2 h, pH 7.4	-0.84
C[C@]1(C(=O)O)CSC(c2ccc(OCCCCCC(=O)O)cc2O)=N1	shake flask	aqueous buffer	pH 7.4	-1.9
COc1cc2c(cc1OC)CN(CCCCn1ccc3c(OCC[18F])cccc31)C2	shake flask	aqueous buffer	pH 7.4	2.43
CCCCc1nc2c(N)nc3ccccc3c2n1Cc1ccc(CN)cc1	shake flask	PBS	pH 7.4	0.42
Cc1c(C(=O)NC2CCC(O)CC2)nc(-c2ccc(Cl)cc2Cl)n1-c1ccc(OS(=O)(=O)CCC(F)(F)F)cc1 (stereo not drawn)	shake flask	aqueous buffer	pH 7.4	4.2
COCCCCCCOc1ccc(C2=N[C@@](C)(C(=O)O)CS2)c(O)c1	shake flask	aqueous buffer	pH 7.4	0.95
CC(C)CN(C[C@@H](O)[C@H](Cc1ccccc1)NC(=O)O[C@H]1CO[C@H]2OCC[C@H]21)S(=O)(=O)c1ccc(N)cc1	shake flask	PBS	pH 7.4	2.84
Cc1c(C(=O)NN2CCCCC2)nc(-c2ccc(Cl)cc2Cl)n1-c1ccc(OS(=O)(=O)CCC(F)(F)F)cc1	shake flask	aqueous buffer	pH 7.4	4.9
CN1CCN(c2ccc3nc(-c4ccc5nc(-c6ccc(OCCCCNC(=S)Nc7ccc(CC(CN(CCN(CC(=O)O)CC(=O)O)CC(=O)O)N(CC(=O)O)CC(=O)O)cc7)cc6)[nH]c5c4)[nH]c3c2)CC1 (stereo not drawn)	shake flask	PBS	pH 7.4	-1.4
Cc1c(C(=O)Nc2ccc(F)nc2)nc(-c2ccc(Cl)cc2Cl)n1-c1ccc(OS(=O)(=O)CCC(F)(F)F)cc1	shake flask	aqueous buffer	pH 7.4	> 4.3
CN1CCN(c2ccc3[nH]c(-c4ccc5[nH]c(-c6ccc(O)cc6)nc5c4)nc3c2)CC1	shake flask	PBS	pH 7.4	2.2
O=C(NCCN1CCCC1)c1cc(-c2ccc(CN3CCOCC3)cc2)nc2ccc(F)cc12	shake flask	aqueous buffer	pH 7.4	2.5
N#Cc1c[nH]c2c(C(=O)N3CCN(CCc4ccc(F)cc4)CC3)cccc12	shake flask	aqueous buffer	pH 7.4	3.5
Cc1c(C(=O)N[C@@H]2CCCC[C@@H]2O)nc(-c2ccc(Cl)cc2Cl)n1-c1ccc(OS(=O)(=O)CCC(F)(F)F)cc1 (single isomer, unassigned)	shake flask	aqueous buffer	pH 7.4	> 4.3
COC(=O)CN(CCCc1ccccc1)CC(=O)N[C@@H](Cc1c[nH]cn1)c1nc(C)no1	shake flask	PBS	2 h, pH 7.4	1.52
Cc1c(C(=O)NN2CCCCC2)nc(-c2ccc(Cl)cc2Cl)n1-c1ccc(OS(=O)(=O)CCC(C)C)cc1	shake flask	aqueous buffer	pH 7.4	5.3
CNC(=O)[C@H](Cc1c[nH]cn1)NC(=O)CN(CCCc1ccccc1)CC(=O)O	shake flask	PBS	2 h, pH 7.4	-1.36
CCOCc1nc2c(N)nc3ccccc3c2n1CC(C)(C)O	shake flask	PBS	pH 7.4	1.14
CCCCS(=O)(=O)Oc1ccc(-n2c(-c3ccc(Cl)cc3Cl)nc(C(=O)NN3CCCCC3)c2C)cc1	shake flask	aqueous buffer	pH 7.4	5.1
CNC(=O)[C@H](Cc1c[nH]cn1)NC(=O)CN(CC(=O)O)Cc1ccccc1	shake flask	PBS	2 h, pH 7.4	-2.29
